How the values were obtained:
Influenza A virus [1] = experiment: Antiviral activity against Influenza A virus A/Virginia/ATCC3/2009(H1N1pdm) infected in MDCK cells assessed as reduction in virus-induced cytopathic effect after 3 days by microscopic method; format: functional, organism-based, Influenza A virus (A/Virginia/03/2009(H1N1)); conditions: 72 h
In short: (§1)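 Semi-confluent MDCK cells were infected at an MOI of 0.0004 PFU/cell in Ultra-MDCK infection medium with 2 μg/mL TPCK-trypsin, together with compounds. After 3 days at 35 °C, CPE was scored by microscopy and confirmed by MTS formazan viability. EC50 is the concentration giving 50% inhibition of virus-induced CPE. Values are means of two to five independent tests.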

[2] = (§2) Cytotoxicity against MDCK cells assessed as reduction in cell viability after 3 days by MTS assay; format: cell-based, Canis lupus familiaris; conditions: dog, MDCK cells
H3N2 subtype [3] = experiment: Antiviral activity against Influenza A virus A/HK/7/87(H3N2) infected in MDCK cells after 3 days by MTS assay; format: functional, organism-based; conditions: A/Hong Kong/7/1987(H3N2), 72 h; in short: as §1
Influenza A virus [4] = experiment: Antiviral activity against Influenza A virus A/PR/8/34(H1N1) infected in MDCK cells after 3 days by MTS assay; format: functional, organism-based, A/Puerto Rico/8/1934(H1N1); conditions: Influenza A virus, A/Puerto Rico/8/1934(H1N1), MDCK, 72 h; in short: as §1
Influenza A virus [5] = experiment: Antiviral activity against Influenza A virus A/PR/8/34(H1N1) infected in MDCK cells assessed as reduction in virus-induced cytopathic effect after 3 days by microscopic method; format: functional, organism-based, A/Puerto Rico/8/1934(H1N1); conditions: Influenza A virus, A/Puerto Rico/8/1934(H1N1), MDCK, 72 h; in short: as §1
H3N2 subtype [6] = experiment: Antiviral activity against Influenza A virus A/HK/7/87(H3N2) infected in MDCK cells assessed as reduction in virus-induced cytopathic effect after 3 days by microscopic method; format: functional, organism-based; conditions: A/Hong Kong/7/1987(H3N2), 72 h; in short: as §1
[7] = Cytotoxicity against MDCK cells assessed as alteration in cell morphology after 3 days by microscopic method; format: cell-based, Canis lupus familiaris; conditions: dog
In short: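 Mock-infected MDCK cells were treated with compounds in parallel with the antiviral assay, 3 days at 35 °C. MCC is the concentration causing minimal change in cell morphology by microscopy. CC50 is the 50% cytotoxic concentration by MTS formazan viability assay.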

Influenza B virus [8] = experiment: Antiviral activity against Influenza B virus B/HK/05/72 infected in MDCK cells assessed as reduction in virus-induced cytopathic effect after 3 days by microscopic method; format: functional, organism-based; conditions: B/Hong Kong/05/1972, MDCK, 72 h; in short: as §1
Influenza A virus [9] = experiment: Antiviral activity against Influenza A virus A/PR/8/34(H1N1) GFP-fused pseudotyped lentiviral particle expressing H1-HA/N1-NA infected in MDCK cells assessed as inhibition of pseudoparticle entry at 2 uM after 3 days by flow cytometry relative to control; format: functional; conditions: A/Puerto Rico/8/1934(H1N1), 72 h
In short: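 MDCK cells were seeded at 7500/well and one day later were exposed to compounds plus GFP lentiviral pseudoparticles bearing A/PR/8/34 H1-HA and N1-NA, with HA0 activated by trypsin. After 3 days the cells were trypsinized, fixed in paraformaldehyde and analysed for GFP by flow cytometry. Entry inhibition was taken as the reduction in GFP signal. Data are the mean ± SEM of four independent experiments.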

Influenza A virus [10] = experiment: Antiviral activity against Influenza A virus A/Virginia/ATCC3/2009(H1N1pdm) infected in MDCK cells after 3 days by MTS assay; format: functional, organism-based, Influenza A virus (A/Virginia/03/2009(H1N1)); conditions: 72 h; in short: as §1
Influenza B virus [11] = experiment: Antiviral activity against Influenza B virus B/HK/05/72 infected in MDCK cells after 3 days by MTS assay; format: functional, organism-based; conditions: B/Hong Kong/05/1972, MDCK, 72 h; in short: as §1
MDCK = experiment: as §2; format: cell-based, Canis lupus familiaris; conditions: dog, mdck, 72 h
[12] = Selectivity index, ratio of MCC for MDCK cells to EC50 for Influenza A virus A/HK/7/87(H3N2) infected in MDCK cells assessed as reduction in virus-induced cytopathic effect by microscopic method; format: toxicity, cell-based; conditions: dog, read-out: Selectivity Index
In short: (§3)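 Selectivity index is MCC divided by EC50. MCC comes from microscopy of mock-infected MDCK cells. EC50 comes from microscopic scoring of virus-induced CPE in MDCK cells infected at an MOI of 0.0004 PFU/cell with TPCK-trypsin. Both readings were taken after 3 days at 35 °C.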

[13] = Selectivity index, ratio of MCC for MDCK cells to EC50 for Influenza A virus A/PR/8/34(H1N1) infected in MDCK cells assessed as reduction in virus-induced cytopathic effect by microscopic method; format: toxicity, cell-based; conditions: dog, read-out: Selectivity Index; in short: as §3
[14] = Selectivity index, ratio of MCC for MDCK cells to EC50 for Influenza B virus B/Ned/537/05 infected in MDCK cells assessed as reduction in virus-induced cytopathic effect by microscopic method; format: toxicity, cell-based; conditions: dog, read-out: Selectivity Index; in short: as §3
[15] = Selectivity index, ratio of MCC for MDCK cells to EC50 for Influenza A virus A/Virginia/ATCC3/2009(H1N1pdm) infected in MDCK cells assessed as reduction in virus-induced cytopathic effect by microscopic method; format: toxicity, cell-based; conditions: dog, read-out: Selectivity Index; in short: as §3
Influenza B virus [16] = experiment: Antiviral activity against Influenza B virus B/Ned/537/05 infected in MDCK cells assessed as reduction in virus-induced cytopathic effect after 3 days by microscopic method; format: functional, organism-based; conditions: B/Ned/537/05, MDCK, 72 h
In short: (§4)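 Semi-confluent MDCK cells were infected at an MOI of 0.0004 PFU/cell in Ultra-MDCK infection medium with 2 μg/mL TPCK-trypsin, together with compounds. After 3 days at 35 °C, CPE was scored by microscopy and confirmed by MTS formazan viability. Values are means of two to five independent tests.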

Influenza B virus [17] = experiment: Antiviral activity against Influenza B virus B/Ned/537/05 infected in MDCK cells after 3 days by MTS assay; format: functional, organism-based; conditions: B/Ned/537/05, MDCK, 72 h; in short: as §4
[18] = Selectivity index, ratio of MCC for MDCK cells to EC50 for Influenza B virus B/HK/05/72 infected in MDCK cells assessed as reduction in virus-induced cytopathic effect by microscopic method; format: toxicity, cell-based; conditions: dog, read-out: Selectivity Index; in short: as §3
Human coronavirus 229E [19] = experiment: Antiviral activity against Human coronavirus 229E infected in HEL299 cells assessed as reduction in virus induced cytopathic effect after 5 days by microscopic method; format: functional, organism-based; conditions: HEL 299, 120 h
In short: (§5)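 Confluent HEL 299 cells in medium with 2% FCS were exposed to HCoV-229E (100 CCID50/well) together with compounds and held for 5 days at 35 °C. EC50 (CPE reduction) and MCC (minimal morphology change) were determined by microscopy. SI is MCC/EC50.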

Human coronavirus 229E [20] = experiment: Antiviral activity against Human coronavirus 229E infected in human A549 cells assessed as reduction in virus RNA level after 3 days by qRT-PCR method; format: functional; conditions: A549, 72 h
In short: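 Confluent A549 cells were infected with HCoV-229E in 2% FCS medium with compounds present. The inoculum was removed at 1 h and compounds were kept on at 35 °C. Supernatants were harvested at day 3, lysed at 75 °C for 10 min, and viral genome copies counted by one-step qRT-PCR.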

[21] = Cytotoxicity against HEL299 cells assessed as changes in cell morphology after 5 days by microscopic method; format: cell-based, HEL 299; conditions: human; in short: as §5
[22] = Cytotoxicity against human A549 cells assessed as changes in cell morphology after 3 days by microscopic method; format: cell-based
In short: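 Mock-infected A549 cells were incubated with compounds for 3 days. MCC is the concentration causing minimal change in cell morphology by microscopy.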

[23] = Selectivity index, ratio of MCC for HEL299 cells to EC50 for Human coronavirus 229E infected in HEL299 cells; format: toxicity, cell-based; conditions: read-out: Selectivity Index; in short: as §5

| SMILES | EC50 (Influenza A virus [1]) [µM] | EC50 (H3N2 subtype [3]) [µM] | EC50 (Influenza A virus [4]) [µM] | EC50 (Influenza A virus [5]) [µM] | EC50 (H3N2 subtype [6]) [µM] | MCC at 72 h [7] [µM] | EC50 (Influenza A virus [10]) [µM] | CC50 (MDCK) [µM] | EC50 (Influenza B virus [16]) [µM] | EC50 (Influenza B virus [17]) [µM] | other results |
| --- | --- | --- | --- | --- | --- | --- | --- | --- | --- | --- | --- |
| CCCCCCCCO[C@@H]1[C@@H](OCCCCCCCC)[C@@H](OC)O[C@H](COCCOCCOCCOCCOCc2cn([C@H]3C(=O)N[C@@H]4Cc5ccc(c(Cl)c5)Oc5cc6cc(c5O)Oc5ccc(cc5Cl)[C@@H](O[C@@H]5O[C@H](CO)[C@@H](O)[C@H](O)[C@H]5NC(C)=O)[C@H]5NC(=O)[C@H](NC(O)[C@@H]6NC(=O)[C@@H](NC4=O)c4cc(O)cc(c4)Oc4cc3ccc4O)c3ccc(O)c(c3)-c3c(O)cc(O)cc3[C@H](C(=O)O)NC5=O)nn2)[C@H]1OCc1ccc(OC)cc1 (some centres not stated) | 1.4 | 1.2 | 1.2 | 0.8 | 1.8 | 20 | < 0.8 | – | – | – | CC50 at 72 h [2]: 11 µM; EC50 (Influenza B virus [8]): > 100 µM; inhibition at 2 µM (Influenza A virus [9]): 54%; EC50 (Influenza B virus [11]): > 100 µM |
| CC(=O)N[C@H]1[C@H](O[C@@H]2c3ccc(c(Cl)c3)Oc3cc4cc(c3O)Oc3ccc(cc3Cl)C[C@H]3NC(=O)[C@H](N5C(=O)C(SC[C@H]6O[C@@H]7OC(C)(C)O[C@@H]7[C@H]7OC(C)(C)O[C@H]76)=C(SC[C@H]6O[C@@H]7OC(C)(C)O[C@@H]7[C@H]7OC(C)(C)O[C@H]76)C5=O)c5ccc(O)c(c5)Oc5cc(O)cc(c5)[C@H](NC3=O)C(=O)N[C@H]4C(O)N[C@H]3C(=O)N[C@H]2C(=O)N[C@@H](C(=O)O)c2cc(O)cc(O)c2-c2cc3ccc2O)O[C@H](CO)[C@@H](O)[C@@H]1O (some centres not stated) | 2.1 | 1.7 | 9.1 | > 100 | 2.3 | 20 | 2.2 | 26 | > 100 | 4.2 | selectivity ratio [12]: 5; selectivity ratio [13]: 5; selectivity ratio [14]: 5; selectivity ratio [15]: 5; selectivity ratio [18]: 5 |
| CC(=O)N[C@H]1[C@H](O[C@@H]2c3ccc(c(Cl)c3)Oc3cc4cc(c3O)Oc3ccc(cc3Cl)C[C@H]3NC(=O)[C@H](NS(=O)(=O)c5ccc(C)cc5)c5ccc(O)c(c5)Oc5cc(O)cc(c5)[C@H](NC3=O)C(=O)N[C@H]4C(O)N[C@H]3C(=O)N[C@H]2C(=O)N[C@@H](C(=O)O)c2cc(O)cc(O)c2-c2cc3ccc2O)O[C@H](CO)[C@@H](O)[C@@H]1O (some centres not stated) | 30 | 19 | 11 | 9 | 41 | 100 | 32 | > 100 | 11 | 12 | EC50 (Human coronavirus 229E [19]): 5.2 µM; EC90 (Human coronavirus 229E [20]): 4.9 µM; EC99 (Human coronavirus 229E [20]): 10 µM; MCC at 120 h [21]: ≥ 100 µM; MCC at 72 h [22]: > 50 µM; selectivity ratio [23]: 19 |

— ChEMBL document CHEMBL4270630
